Results taken from ChEMBL document CHEMBL2176880 (J Med Chem, 2012).
Calls of active or inactive are those of the source.

Tests used:
Cavia porcellus = test: Cardiotoxicity in anesthetized guinea pig assessed as proarrhythmic potency; format: toxicity, organism-based; conditions: in vivo
TK6 [1] = test: Genotoxicity in human TK6 cells in absence of rat liver S9 fraction up to 150 ug/ml; format: toxicity, cell-based
Procedure, shortened: (§1)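 In vitro micronucleus test in human lymphoblastoid TK6 cells, with or without metabolic activation by rat liver S9, tested up to 150 μg/mL.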

TK6 [2] = test: Genotoxicity in human TK6 cells in presence of rat liver S9 fraction up to 150 ug/ml; format: toxicity, cell-based; procedure, shortened: as §1
Salmonella typhimurium = test: Mutagenicity in Salmonella typhimurium TA98 up to […]; format: toxicity, organism-based; conditions: salmonella enterica subsp. enterica serovar typhimurium
Canis familiaris = test: Cardiotoxicity in anesthetized dog assessed as proarrhythmic potency; format: toxicity, organism-based, Canis lupus familiaris; conditions: in vivo
[3] = Cardiotoxicity assessed as proarrhythmic potency in rabbit Purkinje fibers; format: toxicity, tissue-based, Oryctolagus cuniculus, Purkinje fiber
Rattus norvegicus [4] = test: Inhibition of REM sleep state in po dosed Sprague-Dawley rat sleep-wake EEG paradigm model; format: functional; conditions: read-out: MED
[5] = Oral bioavailability in dog rat at […]; format: ADME, organism-based, Canis lupus familiaris; conditions: in vivo
[6] = Cmax in dog rat at 1 mg/kg, iv or […], po; format: ADME, organism-based, Canis lupus familiaris; conditions: in vivo
[7] = AUC (0 to infinity) in dog rat at 1 mg/kg, iv or […], po; format: ADME, organism-based, Canis lupus familiaris; conditions: plasma
[8] = Tmax in dog rat at 1 mg/kg, iv or […], po; format: ADME, organism-based, Canis lupus familiaris; conditions: in vivo
[9] = Half life in dog rat at 1 mg/kg, iv or […], po; format: ADME, organism-based, Canis lupus familiaris; conditions: in vivo
[10] = Volume of distribution at steady state in dog rat at 1 mg/kg, iv or […], po; format: ADME, organism-based, Canis lupus familiaris; conditions: in vivo, read-out: Vdss
MDR1 [11] = test: Apparent permeability from basolateral to apical side in MDR1 expressing pig LLC-PK1 cells; format: ADME, cell-based, Sus scrofa
Cytochrome P450 2C19 = Cytochrome P450 2C19 (Homo sapiens, UniProt P33261); test: Inhibition of CYP2C19; format: ADME
Chain of Cytochrome P450 2C19 (P33261 whole entry): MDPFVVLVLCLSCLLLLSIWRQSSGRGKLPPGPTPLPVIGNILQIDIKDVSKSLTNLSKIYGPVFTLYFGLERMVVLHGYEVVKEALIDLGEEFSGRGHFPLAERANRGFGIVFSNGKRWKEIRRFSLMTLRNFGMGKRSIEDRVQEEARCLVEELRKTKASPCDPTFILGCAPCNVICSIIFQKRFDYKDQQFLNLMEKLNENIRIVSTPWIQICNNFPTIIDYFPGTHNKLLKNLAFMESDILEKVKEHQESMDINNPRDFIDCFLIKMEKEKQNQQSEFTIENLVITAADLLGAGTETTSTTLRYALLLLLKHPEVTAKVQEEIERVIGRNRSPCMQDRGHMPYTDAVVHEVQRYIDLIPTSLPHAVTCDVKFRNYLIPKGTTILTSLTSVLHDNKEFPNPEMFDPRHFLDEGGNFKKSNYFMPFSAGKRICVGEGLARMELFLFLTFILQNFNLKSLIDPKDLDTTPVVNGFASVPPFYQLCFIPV

[12] = Protein binding in rat plasma; format: ADME, cell-free; conditions: read-out: PPB (converted)
[13] = Protein binding in human plasma; format: ADME, cell-free; conditions: read-out: PPB (converted)
Cytochrome P450 1A2 = molecular target: T1, Cytochrome P450 1A2 (Homo sapiens, UniProt P05177); test: Inhibition of CYP1A2; format: ADME
T1 sequence (P05177 whole entry): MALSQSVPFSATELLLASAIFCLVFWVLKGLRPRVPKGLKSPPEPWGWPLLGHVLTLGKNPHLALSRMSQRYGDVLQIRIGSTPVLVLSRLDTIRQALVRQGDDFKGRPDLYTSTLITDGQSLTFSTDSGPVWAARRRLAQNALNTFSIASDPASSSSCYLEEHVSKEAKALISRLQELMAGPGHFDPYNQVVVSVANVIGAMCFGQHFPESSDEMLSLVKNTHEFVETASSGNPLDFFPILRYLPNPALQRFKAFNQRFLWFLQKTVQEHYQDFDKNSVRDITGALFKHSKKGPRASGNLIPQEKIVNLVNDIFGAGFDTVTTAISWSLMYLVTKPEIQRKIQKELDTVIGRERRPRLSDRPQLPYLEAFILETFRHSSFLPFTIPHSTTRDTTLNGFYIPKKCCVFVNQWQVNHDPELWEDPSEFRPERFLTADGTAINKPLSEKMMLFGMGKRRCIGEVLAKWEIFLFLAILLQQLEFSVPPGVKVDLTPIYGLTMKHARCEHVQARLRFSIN

[14] = Dissociation constant, pKa of the compound; format: physicochemical
Mus musculus [15] = test: Antipsychotic activity in subcutaneously dosed NMRI mouse assessed as efficacy free concentration causing reversal of PCP-induced hyperlocomotion; format: functional
Mus musculus [16] = test: Antipsychotic activity in subcutaneously dosed NMRI mouse assessed as reversal of PCP-induced hyperlocomotion; format: functional
Procedure, shortened: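 Nonhabituated mice given vehicle or test compound sc, then immediately challenged with PCP (5.0 mg/kg, sc) or vehicle and placed singly in open fields for 30 min. Distance travelled measured by video tracking. Responder criterion: total distance < 5500 counts.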

Rattus norvegicus [17] = test: Inhibition of REM sleep state in Sprague-Dawley rat sleep-wake EEG paradigm model assessed as efficacy free concentration at 3 mg/kg, po; format: functional
Rattus norvegicus [18] = test: Effect on sleep-wake stages in Sprague-Dawley rat sleep-wake EEG paradigm model assessed as induction of sleep fragmentation at 3 mg/kg, po; format: organism-based; parameters: dose 3 mg/kg, route oral; conditions: in vivo
Procedure, shortened: (§2)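 Male Sprague−Dawley rats (250−300 g) chronically implanted with EEG, EMG and EOG electrodes; n = 8 per group. A 20 h recording after oral saline was followed by a 20 h recording at the same circadian time after oral vehicle (20% CD + 2H2T) or compound (3 mg/kg), starting at 13:30 in the lights-on period. 2 s epochs scored into sleep−wake stages; REM onset latency and state transitions determined. Wilcoxon−Mann−Whitney tests against vehicle.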

Rattus norvegicus [19] = test: Prolongation of REM sleep onset latency in Sprague-Dawley rat sleep-wake EEG paradigm model at 3 mg/kg, po; format: functional, organism-based; parameters: dose 3 mg/kg; procedure, shortened: as §2
Rattus norvegicus [20] = test: Effect on sleep-wake stages in Sprague-Dawley rat sleep-wake EEG paradigm model at 3 mg/kg, po; format: ADME, organism-based; parameters: dose 3 mg/kg, route oral; conditions: in vivo; procedure, shortened: as §2
Rattus norvegicus [21] = test: Inhibition of REM sleep state in Sprague-Dawley rat sleep-wake EEG paradigm model at 3 mg/kg, po; format: functional, organism-based; parameters: dose 3 mg/kg; procedure, shortened: as §2
[22] = Oral bioavailability in Sprague-Dawley rat at 10 mg/kg; format: ADME, organism-based; conditions: in vivo
[23] = Cmax in Sprague-Dawley rat at […], iv or 10 mg/kg, po; format: ADME, organism-based; conditions: in vivo
[24] = AUC (0 to infinity) in Sprague-Dawley rat at 10 mg/kg, po; format: ADME, organism-based; parameters: time infinity, dose 10 mg/kg, route oral; conditions: plasma
[25] = Tmax in Sprague-Dawley rat at […], iv or 10 mg/kg, po; format: ADME, organism-based; conditions: in vivo
[26] = Volume of distribution at steady state in Sprague-Dawley rat at […], iv or 10 mg/kg, po; format: ADME, organism-based; conditions: in vivo, read-out: Vdss
[27] = Half life in Sprague-Dawley rat at […], iv; format: ADME, organism-based; parameters: dose 2.5 mg/kg, route intravenous; conditions: in vivo
[28] = Clearance in Sprague-Dawley rat at […], iv; format: ADME, organism-based; parameters: dose 2.5 mg/kg, route intravenous; conditions: in vivo
[29] = Ratio of drug level in brain to plasma in Swiss mouse at 10 mg/kg, sc administered as single dose measured 1 hr post dose; format: ADME, organism-based; parameters: dose 10 mg/kg, route subcutaneous; conditions: read-out: BPR
Procedure, shortened: (§3)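 Swiss mice given a single 10 mg/kg sc dose at 1 mg/mL in 20% HP-β-CD + HCl solution, pH 4. Brain and plasma levels taken 1 h post dose. Values are geometric means of at least two runs.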

[30] = Drug level in Swiss mouse brain at 10 mg/kg, sc administered as single dose measured 1 hr post dose; format: ADME, organism-based; parameters: dose 10 mg/kg, route subcutaneous; conditions: read-out: Drug uptake; procedure, shortened: as §3
[31] = Plasma concentration in Swiss mouse at 10 mg/kg, sc administered as single dose measured 1 hr post dose; format: ADME, organism-based; parameters: dose 10 mg/kg, route subcutaneous; procedure, shortened: as §3
[32] = Drug metabolism in mouse liver microsomes at 5 uM after 15 mins; format: ADME, Microsome; conditions: read-out: Drug metabolism
[33] = Drug metabolism in human liver microsomes at 5 uM after 15 mins; format: ADME, Microsome; conditions: read-out: Drug metabolism
Procedure, shortened: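 Compound at 5 μM incubated 15 min with human liver microsomes; read-out is % of compound metabolized. Values are the mean of at least two experiments.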

Cytochrome P450 2C9 = Cytochrome P450 2C9 (Homo sapiens, UniProt P11712); test: Inhibition of CYP2C9; format: ADME
Chain of Cytochrome P450 2C9 (P11712 whole entry): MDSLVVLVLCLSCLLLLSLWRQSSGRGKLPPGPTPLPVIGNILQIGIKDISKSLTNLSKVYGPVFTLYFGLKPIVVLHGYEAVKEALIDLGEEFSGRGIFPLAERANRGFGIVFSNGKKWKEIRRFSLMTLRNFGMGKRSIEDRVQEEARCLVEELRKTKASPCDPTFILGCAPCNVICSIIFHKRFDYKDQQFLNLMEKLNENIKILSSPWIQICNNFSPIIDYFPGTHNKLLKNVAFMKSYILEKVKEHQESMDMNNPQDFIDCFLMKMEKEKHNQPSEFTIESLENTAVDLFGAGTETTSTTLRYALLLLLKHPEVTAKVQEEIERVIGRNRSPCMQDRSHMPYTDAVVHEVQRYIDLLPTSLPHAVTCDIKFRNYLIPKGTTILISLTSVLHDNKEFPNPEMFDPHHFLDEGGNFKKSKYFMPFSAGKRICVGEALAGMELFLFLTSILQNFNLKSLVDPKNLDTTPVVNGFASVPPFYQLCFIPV

Cytochrome P450 3A4 = Cytochrome P450 3A4 (Homo sapiens, UniProt P08684); test: Inhibition of CYP3A4; format: ADME
Chain of Cytochrome P450 3A4 (P08684 whole entry): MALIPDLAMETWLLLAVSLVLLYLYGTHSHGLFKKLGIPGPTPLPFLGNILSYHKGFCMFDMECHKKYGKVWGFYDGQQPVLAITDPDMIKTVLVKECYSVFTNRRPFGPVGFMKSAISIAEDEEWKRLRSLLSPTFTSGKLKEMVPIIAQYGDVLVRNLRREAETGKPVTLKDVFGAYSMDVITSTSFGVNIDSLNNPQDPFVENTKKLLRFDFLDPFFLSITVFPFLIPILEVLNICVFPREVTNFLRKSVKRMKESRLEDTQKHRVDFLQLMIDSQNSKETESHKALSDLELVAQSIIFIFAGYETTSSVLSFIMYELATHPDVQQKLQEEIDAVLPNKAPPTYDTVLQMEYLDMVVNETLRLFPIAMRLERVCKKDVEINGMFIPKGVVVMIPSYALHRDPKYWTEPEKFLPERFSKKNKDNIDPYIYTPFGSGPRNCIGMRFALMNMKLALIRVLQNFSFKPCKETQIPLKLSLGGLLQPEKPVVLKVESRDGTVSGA

MDR1 [34] = test: Apparent permeability from apical to basolateral side in MDR1 expressing pig LLC-PK1 cells; format: ADME, cell-based, Sus scrofa
[35] = Clearance in dog rat at 1 mg/kg, iv or […], po; format: ADME, organism-based, Canis lupus familiaris; conditions: in vivo
Cytochrome P450 2D6 = Cytochrome P450 2D6 (Homo sapiens, UniProt P10635); test: Inhibition of CYP2D6; format: ADME
Chain of Cytochrome P450 2D6 (P10635 whole entry): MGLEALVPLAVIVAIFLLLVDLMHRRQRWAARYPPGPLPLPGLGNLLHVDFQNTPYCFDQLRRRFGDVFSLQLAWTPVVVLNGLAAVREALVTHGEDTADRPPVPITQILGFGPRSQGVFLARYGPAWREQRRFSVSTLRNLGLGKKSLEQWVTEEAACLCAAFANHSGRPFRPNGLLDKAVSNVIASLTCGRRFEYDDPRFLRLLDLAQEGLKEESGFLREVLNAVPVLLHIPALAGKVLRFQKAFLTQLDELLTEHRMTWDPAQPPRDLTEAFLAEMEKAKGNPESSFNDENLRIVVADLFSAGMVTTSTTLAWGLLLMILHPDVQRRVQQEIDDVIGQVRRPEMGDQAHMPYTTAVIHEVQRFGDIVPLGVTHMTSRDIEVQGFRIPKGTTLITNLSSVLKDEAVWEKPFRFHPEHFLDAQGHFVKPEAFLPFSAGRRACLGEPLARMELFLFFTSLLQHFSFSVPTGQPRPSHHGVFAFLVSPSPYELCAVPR

[36] = Lipophilicity, log P of the compound at pH 7; conditions: buffer

bioavailability [5]: 18% | Cmax [6]: 218 ng/mL | AUC(0-inf) [7]: 531 ng·h/mL | Tmax [8]: 30 min | half-life [9]: 48 min | Vd [10]: 1.3 L/kg | Papp B→A (MDR1 [11]): 6 ×10⁻⁶ cm/s | IC50 (Cytochrome P450 2C19): 20 µM | fraction unbound [12]: 0.0035 | fraction unbound [13]: 0.0018 | IC50 (Cytochrome P450 1A2): > 30 µM | pKa [14]: 4.1 | bioavailability [22]: 36% | Cmax [23]: 482 ng/mL | AUC(0-inf) [24]: 1800 ng·h/mL | Tmax [25]: 30 min | Vd [26]: 1.4 L/kg | half-life [27]: 162 min | clearance [28]: 35 mL/min/kg | Kp at 1 h [29]: 1.4 | concentration at 1 h [30]: 849 ng/mL | concentration at 1 h [31]: 671 ng/mL | metabolised at […], 5 µM [32]: 25% | metabolised at […], 5 µM [33]: 23% | IC50 (Cytochrome P450 2C9): 11 µM | IC50 (Cytochrome P450 3A4): > 30 µM | Papp A→B (MDR1 [34]): 12 ×10⁻⁶ cm/s | clearance [35]: 29 mL/min/kg | IC50 (Cytochrome P450 2D6): > 30 µM | logD [36]: 4.4
SMILES: FC(F)(F)c1c(N2CCC(c3ccccc3)CC2)ccn2c(CC3CC3)nnc12
NOAEL (Cavia porcellus): 9000 ng/mL | Activity (TK6 [1]): Non-toxic | Activity (TK6 [2]): Non-toxic | Activity (Salmonella typhimurium): Non-toxic | NOAEL (Canis familiaris): 6625 ng/mL | NOAEL [3]: 0.075 µM | minimal effective dose (Rattus norvegicus [4]): 3 mg/kg | INH (Mus musculus [15]): 2.6 ng/mL | Activity (Mus musculus [16]): Dose-dependent effect | ED50 (Mus musculus [16]; sc): 5.4 mg/kg | INH (Rattus norvegicus [17]): 0.14 ng/mL | Activity (Rattus norvegicus [18]): Non-toxic | Activity (Rattus norvegicus [19]): Active | Activity (Rattus norvegicus [20]): Non-toxic | inhibition (Rattus norvegicus [21]): Active
